Calls of active or inactive are those of the source. No cut-off for these calls is given here. Starred links: 1 amine or outer side, 2 acyl side, 3 side chain; linkers in the order of their positions; H or OH if unused. Non-standard residues stand in square brackets, D forms with d. Residues, ends and D or L forms follow the SMILES beside them. *: point of attachment. Ahppa(3S,4S) = O=C(C[C@H](O)[C@H](Cc1ccccc1)N[*:1])[*:2]; dNMeF = CN[C@H](Cc1ccccc1)C(=O)O; NMeQ = CN[C@@H](CCC(N)=O)C(=O)O; Cbz = O=C(OCc1ccccc1)*
Columns and labels:
Brain = test: Drug concentration in CF1 mouse brain at 30 mg/kg, ip measured 3 hrs post dose by HPLC-MS method relative to compound plasma concentration; format: ADME, organism-based; set-up: dose 30 mg/kg, route intraperitoneal
Outline: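 CF-1 mice, 8 weeks old, 25−35 g, given 30 mg/kg i.p. in 5% DMSO/15% Solutol HS 15/10% EtOH/65% water; killed 3 h post-dose. Cerebellum and cortex homogenized in acetonitrile (1:10 w:v) containing internal standard, then re-extracted. Plasma was taken by cardiac puncture into K-EDTA. Levels were measured by HPLC-MS (MRM, negative ionization) and interpolated from a calibration curve.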

Cathepsin E = target: T1, Cathepsin E (Homo sapiens, UniProt P14091); test: Inhibition of cathepsin E by fluorescence assay
T1 sequence (P14091 whole entry): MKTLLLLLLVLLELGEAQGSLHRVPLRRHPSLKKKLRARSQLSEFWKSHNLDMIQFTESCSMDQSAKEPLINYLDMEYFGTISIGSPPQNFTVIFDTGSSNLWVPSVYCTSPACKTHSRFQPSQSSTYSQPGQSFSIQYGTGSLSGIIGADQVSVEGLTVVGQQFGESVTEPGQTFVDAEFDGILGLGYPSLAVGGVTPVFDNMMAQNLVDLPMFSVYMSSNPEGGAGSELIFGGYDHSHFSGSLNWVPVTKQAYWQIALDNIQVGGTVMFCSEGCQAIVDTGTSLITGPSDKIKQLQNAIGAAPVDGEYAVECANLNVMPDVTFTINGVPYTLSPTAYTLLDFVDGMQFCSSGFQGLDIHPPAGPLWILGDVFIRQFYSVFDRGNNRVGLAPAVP

[1] = target: T2, Gamma-secretase (Homo sapiens) (UniProt Q96BI3+Q9NZ42+Q8WW43+P49768+Q92542+P49810); test: Inhibition of gamma secretase expressed in human H4 cells expressing BRI-C99 fusion protein assessed as C99 fragment accumulation fragment at 10 uM incubated for 16 hrs in by immunoblot; format: cell-based
Outline: (§1)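 H4 cells overexpressing Bri-C99 (400000/well) were kept in Opti-MEM with 1% serum and treated 16 h with test compound (10 μM), LY411575 (100 nM) or BACE1 inhibitor IV (1 μM). Cells were lysed in TBS/1% Triton X-100 and run on a 12% bis-tris gel. Blots were probed with CT-20 antibody for furin-generated C99 and read on an infrared imager.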

Cathepsin D = Cathepsin D (Homo sapiens, UniProt P07339); test: Inhibition of cathepsin D by fluorescence assay
Sequence of Cathepsin D (P07339 65-162 limits assumed): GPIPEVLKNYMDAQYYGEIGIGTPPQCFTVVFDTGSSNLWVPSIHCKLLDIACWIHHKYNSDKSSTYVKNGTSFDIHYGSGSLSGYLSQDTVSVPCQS
Sequence of Cathepsin D (P07339 169-412 limits assumed): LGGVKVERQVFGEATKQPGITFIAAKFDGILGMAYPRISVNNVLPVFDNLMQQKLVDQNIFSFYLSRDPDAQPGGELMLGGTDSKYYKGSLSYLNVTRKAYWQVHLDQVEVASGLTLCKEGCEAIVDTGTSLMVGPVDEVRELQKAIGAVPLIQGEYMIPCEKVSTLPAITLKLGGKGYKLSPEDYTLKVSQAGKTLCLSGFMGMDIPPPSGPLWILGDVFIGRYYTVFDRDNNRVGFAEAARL

Serum [2] = test: Drug metabolism in mouse serum assessed as ester hydrolysis mediated formation of metabolites by HPLC-MS method; format: ADME, cell-free
Outline: (§2)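 Compound (10 μL of 25 μg/mL) was incubated with 100 μL mouse serum at 37 °C for 0, 1, 2, 4, 8, 12 and 24 h. The reaction was quenched with EtOAc plus internal standard, shaken 5 min, centrifuged at 16000g, and the organic layer dried and taken up in MeOH. Parent and ester-hydrolysis acid were quantified by HPLC-MS MRM interpolation; n = 2.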

Beta-secretase 1 [3] = target: T3, Beta-secretase 1 (Homo sapiens, UniProt P56817); test: Inhibition of BACE1 by fluorescence assay
T3 sequence (P56817 whole entry): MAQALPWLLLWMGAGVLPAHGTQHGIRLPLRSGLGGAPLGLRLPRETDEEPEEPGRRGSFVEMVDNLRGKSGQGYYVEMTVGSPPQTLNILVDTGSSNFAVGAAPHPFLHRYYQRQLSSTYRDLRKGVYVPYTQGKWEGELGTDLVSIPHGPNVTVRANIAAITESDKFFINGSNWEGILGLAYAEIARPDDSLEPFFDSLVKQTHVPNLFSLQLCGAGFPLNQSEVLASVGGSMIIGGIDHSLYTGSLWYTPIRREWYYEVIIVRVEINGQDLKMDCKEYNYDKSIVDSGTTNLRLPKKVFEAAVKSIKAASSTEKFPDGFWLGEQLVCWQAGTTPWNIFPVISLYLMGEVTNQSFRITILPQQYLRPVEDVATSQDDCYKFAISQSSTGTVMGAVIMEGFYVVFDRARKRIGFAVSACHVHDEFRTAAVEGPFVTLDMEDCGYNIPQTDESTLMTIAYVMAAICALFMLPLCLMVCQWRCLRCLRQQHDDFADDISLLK

[4] = Permeability at 10 uM at pH 5.0 by PAMPA method; format: ADME; conditions: read-out: permeability
Beta-secretase 1 [5] = target: T3, Beta-secretase 1; conditions: H4, at 10 µM
[6] = Drug metabolism in human H4 cells lysates assessed as ester hydrolysis mediated formation of metabolites by HPLC-MS method; format: ADME, cell-based, Lysate
Outline: (§3)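 H4 whole-cell lysate was diluted to 1 mg/mL protein in 0.1 M phosphate buffer, pH 7.4. Parent and acid hydrolysis product were extracted with EtOAc with internal standard. Quantitation was by HPLC-MS MRM against a calibration curve; n = 2.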

Beta-secretase 1 [7] = target: T3, Beta-secretase 1; test: Inhibition of BACE1 expressed in human H4 cells assessed as reduction in CTF levels at 10 uM incubated for 16 hrs by immunoblot; format: cell-based
Beta-secretase 1 [8] = target: T3, Beta-secretase 1; test: Inhibition of BACE1 expressed in CHO 2B7 cells expressing wild type APP695 assessed as reduction in Abeta40/Abeta42 levels incubated for 16 hrs by sandwich ELISA; format: cell-based
Nucleic Acid = test: Ratio of drug level in CF1 mouse brain to IC50 for inhibition of BACE1-mediated Abeta40/Abeta42 production in CHO 2B7 cells expressing wild type APP695; format: cell-based
Outline: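 CF-1 mice (8 weeks, 25−35 g) received 30 mg/kg i.p. in 5% DMSO/15% Solutol HS 15/10% EtOH/65% water and were killed 3 h post-dose. Cerebellum and cortex were homogenized in acetonitrile (1:10 w:v) with internal standard and quantified by HPLC-MS (MRM, negative ion). The cellular reference was CHO 2B7 (APP695 wt): 16 h treatment, 1% DMSO, secreted Aβ40/Aβ42 sandwich ELISA.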

Mus musculus = test: Reduction in […] in CF1 mouse at 30 mg/kg, ip measured 3 hrs post dose by sandwich ELISA; format: functional, organism-based; set-up: dose 30 mg/kg
H4 = test: Inhibition of Alpha secretase expressed in human H4 cells assessed as reduction in C83 levels at 10 uM incubated for 16 hrs by immunoblot; format: cell-based
Outline: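 H4 cells (3 × 10⁵/well) adhered 4−6 h in DMEM/10% FCS at 37 °C, then were switched to serum-free Ultraculture containing compound at 10 μM final for 16 h. Cells were lysed in NP40/deoxycholate buffer, and protein was equalized by BCA. Lysates were run on 10−20% tricine gels and immunoblotted with antibody to the APP C-terminal 20 residues (1:2000); C99 and C83 were imaged on an infrared system.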

[9] = Stability in human H4 cells lysates by HPLC-MS method; format: ADME, cell-based, Lysate; outline: as §3
[10] = Permeability at 10 uM at pH 7.4 by PAMPA method; format: ADME; conditions: read-out: permeability
Outline: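 Filters were coated with BBB-1 lipid, with brain sink buffer in the acceptor. Plates were incubated 4 h at room temperature, humidified. Absorbance was read at 250−350 nm and Pe calculated. Triplicate; mean ± SD.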

Serum [11] = test: Stability in mouse serum by HPLC-MS method; format: ADME, cell-free; outline: as §2
[12] = target: T2, Gamma-secretase (Homo sapiens); test: Inhibition of gamma secretase expressed in human H4 cells expressing BRI-C99 fusion protein assessed as C99 fragment accumulation fragment at 100 nM incubated for 16 hrs in by immunoblot; format: cell-based; outline: as §1
[13] = target: T2, Gamma-secretase (Homo sapiens); test: Inhibition of gamma secretase expressed in human H4 cells assessed as reduction in C83 levels at 10 uM incubated for 16 hrs by immunoblot; format: cell-based
[14] = target: T2, Gamma-secretase (Homo sapiens); test: Inhibition of gamma secretase expressed in human H4 cells assessed as reduction in CTF levels at 10 uM incubated for 16 hrs by immunoblot; format: cell-based

Q: Which Drug uptake (Brain) does the source give for `COc1cccc(CNC[C@@H](O)[C@H](Cc2ccccc2)NC(=O)c2cc(C(=O)N[C@H](C)c3ccccc3)cc(N(C)S(C)(=O)=O)c2)c1` here?
A: Its Drug uptake is 10%.

Q: Which IC50 (Cathepsin E) does the source give for `COC(=O)[C@@H]1CCCN1C(=O)[C@@H](Cc1ccccc1)N(C)C(=O)[C@H](C)NC(=O)[C@H](CC(C)C)NC(=O)C[C@H](O)[C@H](Cc1ccccc1)NC(=O)[C@H](CCC(N)=O)NC(C)=O` here?
A: Its IC50 is 77.5 nM.

Q: And the inhibition [1]?
A: The inhibition was “inactive”.

Q: And the IC50 (Cathepsin D)?
A: The IC50 was 7.81 nM.

Q: For `COC(=O)[C@@H]1CCCN1C(=O)[C@@H](Cc1ccccc1)N(C)C(=O)[C@H](C)NC(=O)[C@H](CC(C)C)NC(=O)C[C@H](O)[C@H](Cc1ccccc1)NC(=O)c1cc(NS(C)(=O)=O)cc(C(=O)N[C@H](C)c2ccccc2)c1`, which IC50 (Cathepsin E) is on record?
A: The IC50 was 210 nM.

Q: And the Drug metabolism (Serum [2])?
A: Its Drug metabolism is “Active”.

Q: And the IC50 (Beta-secretase 1 [3])?
A: Its IC50 is 128 nM.

Q: And the Papp at 10 µM [4]?
A: The Papp at 10 µM was 10.7 ×10⁻⁶ cm/s.

Q: And the inhibition [1]?
A: Its inhibition is “inactive”.

Q: What about the Drug uptake (Brain) of the same molecule?
A: Its Drug uptake is 2.5%.

Q: And the inhibition (Beta-secretase 1 [5])?
A: The inhibition was “Active”.

Q: And the Drug metabolism [6]?
A: The Drug metabolism was “Active”.

Q: And the inhibition (Beta-secretase 1 [7])?
A: Its inhibition is “Active”.

Q: And the IC50 (Beta-secretase 1 [8])?
A: Its IC50 is 100 nM.

Q: And the Ratio (Nucleic Acid)?
A: The Ratio was 3.

Q: And the Activity (Mus musculus)?
A: The Activity was “inactive”.

Q: And the IC50 (Cathepsin D)?
A: The IC50 was 11.3 nM.

Q: What about the inhibition (H4) of the same molecule?
A: The inhibition was “inactive”.

Q: And the Stability [9]?
A: Its Stability is “Stable”.

Q: What about the Papp at 10 µM [10] of the same molecule?
A: The Papp at 10 µM was 8.58 ×10⁻⁶ cm/s.

Q: And the Stability (Serum [11])?
A: The Stability was “Stable”.

Q: What does the source list for `C[C@H](NC(=O)[C@@H](O)c1cc(F)cc(F)c1)C(=O)N[C@@H]1C(=O)N(C)c2ccccc2-c2ccccc21`?
A: inhibition [12]: Active; inhibition [13]: Active; inhibition [14]: Active

Q: Which results are given for `COC(=O)[C@@H]1CCCN1C(=O)[C@@H](Cc1ccccc1)N(C)C(=O)[C@H](C)NC(=O)[C@H](CC(C)C)NC(=O)C[C@H](O)[C@H](Cc1ccccc1)NC(=O)[C@H](CCC(N)=O)N(C)C(=O)[C@@H](N)C(C)C`?
A: IC50 (Cathepsin E): 58.2 nM; inhibition [1]: inactive; IC50 (Cathepsin D): 17.3 nM; inhibition (H4): inactive

Q: Which IC50 (Cathepsin E) does the source give for `COC(=O)[C@@H](Cc1ccccc1)N(C)C(=O)[C@H](C)NC(=O)[C@H](CC(C)C)NC(=O)C[C@H](O)[C@H](Cc1ccccc1)NC(C)=O` here?
A: The IC50 was 1520 nM.

Q: What about the IC50 (Beta-secretase 1 [3]) of the same molecule?
A: Its IC50 is > 10000 nM.

Q: What about the IC50 (Cathepsin D) of the same molecule?
A: Its IC50 is 412 nM.

Q: Which IC50 (Cathepsin E) does the source give for `COC(=O)[C@@H]1CCCN1C(=O)[C@@H](Cc1ccccc1)N(C)C(=O)[C@H](C)NC(=O)[C@H](CC(C)C)NC(=O)C[C@H](O)[C@H](Cc1ccccc1)NC(=O)[C@H](CCC(N)=O)N(C)C(=O)[C@@H](NC(=O)OCc1ccccc1)C(C)C` (Cbz-V[NMeQ][Ahppa(3S,4S)]LA[dNMeF]P-OMe) here?
A: Its IC50 is 0.724 nM.

Q: And the inhibition [1]?
A: The inhibition was “inactive”.

Q: And the IC50 (Cathepsin D)?
A: The IC50 was 0.0783 nM.

Q: With `COC(=O)[C@@H]1CCCN1C(=O)[C@H](Cc1ccccc1)N(C)C(=O)[C@@H](C)NC(=O)[C@H](CC(C)C)NC(=O)C[C@H](O)[C@H](Cc1ccccc1)NC(=O)[C@H](CCC(N)=O)N(C)C(=O)[C@@H](NC(=O)[C@H](C)O)C(C)C` as the molecule, how does the IC50 (Cathepsin E) read?
A: Its IC50 is 1710 nM.

Q: Which IC50 (Cathepsin E) does the source give for `CC(C)C[C@H](NC(=O)C[C@H](O)[C@H](Cc1ccccc1)NC(=O)[C@H](CCC(N)=O)N(C)C(=O)[C@@H](NC(=O)[C@H](C)O)C(C)C)C(=O)N[C@@H](C)C(=O)N(C)[C@H](Cc1ccccc1)C(=O)NCc1ccccc1` here?
A: Its IC50 is 30.4 nM.

Q: And the IC50 (Beta-secretase 1 [3])?
A: The IC50 was 124 nM.

Q: What about the inhibition (Beta-secretase 1 [5]) of the same molecule?
A: The inhibition was “Active”.

Q: And the IC50 (Cathepsin D)?
A: The IC50 was 20.9 nM.

From ChEMBL document CHEMBL2176894, “Cyanobacterial peptides as a prototype for the design of potent β-secretase inhibitors and the development of selective chemical probes for other aspartic proteases” (J Med Chem, 2012)
